Measured values collected from several papers.
Compare with care: the assays were run in different laboratories.
Target: Focal adhesion kinase 1 (PTK2, Homo sapiens, UniProt Q05397)

SMILES	effect on	mode	technique	tested at	measurement	result
Cc1[nH]c(/C=C2\C(=O)Nc3ccc(F)cc32)c(C)c1C(=O)N[C@H]1CCN(C(=O)N(C)C)C1	enzyme activity	inhibitor		1 µM	remaining activity	27%
C[C@H](c1cccc(C#N)c1)n1cc(Cl)cc(C(N)=O)c1=N	cell-free assay		competition with immobilised ligand	1 µM	remaining binding	100%
Nc1nc(Nc2ccc(S(N)(=O)=O)cc2)nn1C(=O)c1c(F)cccc1F	cell-free assay			0.5 µM	remaining signal	95.5%
Cc1ccc(NC(=O)c2ccc(CN3CCN(C)CC3)cc2)cc1Nc1nccc(-c2cncc(-c3oncc3C)c2)n1	enzyme activity	inhibitor		0.5 µM	remaining activity	≤ 50%
Cc1ccc(Nc2nccc(N(C)c3ccc4c(C)n(C)nc4c3)n2)cc1S(N)(=O)=O	enzyme activity	inhibitor		10 µM	inhibition	73%
Cc1sc(C(=O)NC2COC2)cc1-n1cc(NC(=O)Nc2c(F)cccc2Cl)cn1	enzyme activity	inhibitor		10 µM	remaining activity	104%
CC(C)(O)[C@H]1CC[C@H](Nc2ccc3ncc(-c4cccc(C(F)(F)F)c4)n3n2)CC1	enzyme activity	inhibitor		1 µM	remaining activity	83.5%
Cc1nccc(COC(=O)N2C[C@@H]3[C@@H](CNC(=O)c4ccc5[nH]nnc5c4)[C@@H]3C2)n1	cell-free assay		competition with immobilised ligand	1 µM	remaining binding	100%
O=C(CSc1nc2nccnc2c(=O)n1CCc1ccccc1)Nc1nccs1	enzyme activity	inhibitor		10 µM	inhibition	6%
C=CC(=O)Nc1cc(Nc2nccc(Nc3cc(Cl)c(F)cc3C(C)(C)O)n2)c(OC)cc1N1CC[C@@H](N(C)C)C1	enzyme activity	inhibitor		1 µM	inhibition	74%
Cc1cnn2ncc(-c3ccnc(N(C)C)n3)c2c1	cell-free assay			1 µM	remaining signal	92%
CSc1cccnc1N1CCN(Cc2nc3ccccc3[nH]2)CC1	cell-free assay		competition with immobilised ligand	1 µM	remaining binding	100%
c1nc2c(Nc3ccc4c(c3)OCCO4)nc(Nc3ccc4c(c3)OCCO4)nc2[nH]1	enzyme activity	inhibitor		10 µM	activity vs control	58%
Oc1cccc(-c2nc(N3CCOCC3)c3oc4ncccc4c3n2)c1	cell-free assay			0.5 µM	remaining signal	93.5%
CC1=C(C#N)C(c2ccc3c(c2)c(NC(=O)c2ccccc2C)nn3C)C(C#N)=C(C)N1	cell-free assay		competition with immobilised ligand	1 µM	remaining binding	94%
COc1cc2ncnc(Nc3ccc(Oc4ccccc4)cc3C)c2cc1OC	enzyme activity	inhibitor		1 µM	inhibition	5%
CC/C(=N\NC(=O)NCc1cccc(O)c1)c1ccc(O)c(C)c1O	enzyme activity	inhibitor		0.1 µM	inhibition	-3.8%
Cc1nc(C2CCN(C(=O)c3ccc(OC(F)(F)F)cc3N)CC2)c2ncc(N3CCN(C)CC3)cc2n1	cell-free assay		competition with immobilised ligand	1 µM	remaining binding	91%
CC(C)(C)c1nc(-c2cccc(NS(=O)(=O)c3c(F)cccc3F)c2F)c(-c2ccnc(N)n2)s1	enzyme activity	inhibitor	radiometric	1 µM	remaining activity	89%
COc1ccnn2ncc(-c3ccnc(N(C)C)n3)c12	cell-free assay			1 µM	remaining signal	100%
N#CCCc1ccc2c(c1)-c1[nH]c3ccc([N+](=O)[O-])cc3c1CC(=O)N2	cell-free assay			0.5 µM	remaining signal	82.2%
C[C@@H]1CN(c2cc(-c3nn(C)c4ccc(OC5(C)CC5)cc34)ncn2)C[C@H](C)O1	cell-free assay		competition with immobilised ligand	1 µM	remaining binding	95%
COc1cc(-c2cc(-c3ccc(N4CCNCC4)cc3)cnc2C)cc(OC)c1OC	enzyme activity	inhibitor		1 µM	inhibition	16%
CN(c1nccc(-c2cnn3ncccc23)n1)C1CC1	cell-free assay			1 µM	remaining signal	100%
CCS(=O)(=O)c1cc2cc(C[C@](O)(CC(C)(C)c3ccc(F)cc3C(N)=O)C(F)(F)F)[nH]c2cn1	cell-free assay		competition with immobilised ligand	1 µM	remaining binding	97%
O=C(Nc1cnn(-c2csc(C(=O)NC3COC3)c2)c1)Nc1c(F)cccc1Cl	enzyme activity	inhibitor		5 µM	remaining activity	89%
Cc1cc(NC(=O)c2cccc3cc(-c4cccc5[nH]nc(N)c45)ccc23)ccc1F	enzyme activity	inhibitor		0.1 µM	activity vs control	98%
Nc1ncnc2occ(-c3ccc(NC(=O)Nc4cc(C(F)(F)F)ccc4F)cc3)c12	cell-free assay	inhibitor		20 µM	remaining signal	0.1%
COCCOc1nc(-c2ccc(Cl)nc2)nc2c1CN(C(=O)c1ncn3ccccc13)CC2	cell-free assay		competition with immobilised ligand	0.1 µM	remaining binding	99%
CCCS(=O)(=O)Nc1ccc(F)c(C(=O)c2c[nH]c3ncc(-c4ccc(Cl)cc4)cc23)c1F	enzyme activity	inhibitor		1 µM	inhibition	< 10%
